Measured values: ChEMBL document CHEMBL1148447, “Structure-activity study on a novel series of macrocyclic inhibitors of the hepatitis C virus NS3 protease leading to the discovery of BILN 2061” (J Med Chem, 2004)

What was measured:
[1] = Inhibitory concentration against hepatitis C virus NS3 protease; set-up: species or system Hepacivirus hominis
Hepatitis C virus = assay: Inhibition of hepatitis C virus in a cell based HCV replicon assay.; assay type: functional, organism-based, Hepacivirus hominis
[2] = Half-life period in rats after intravenous administration at 5 mg/kg; assay type: ADME, organism-based; set-up: dose 5 mg/kg, route intravenous; settings: rat, in vivo
In short: (§1)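 Rats received an intravenous bolus of 5 mg/kg in PEG400/water (70:30). Half-life, Vss and plasma clearance were taken from plasma levels. Bioavailability was derived by comparison with oral gavage dosing at 20 mg/kg in the same vehicle.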

[3] = Area under the plasma concentration-time curve in rats after oral administration at 20 mg/kg; assay type: ADME, organism-based; set-up: dose 20 mg/kg, route oral; settings: rat
In short: (§2)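 Rats dosed by oral gavage at 20 mg/kg in PEG400/water (70:30). Cmax and AUC0-∞ were taken from the plasma concentration–time profile.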

Rattus norvegicus [4] = assay: Bioavailability in rat (dose 5 mg/kg i.v.); assay type: functional, organism-based; in short: as §1
[5] = Maximum plasma concentration in rats following oral administration at 20 mg/kg; assay type: ADME, organism-based; set-up: dose 20 mg/kg, route oral; settings: rat; in short: as §2
Rattus norvegicus [6] = assay: Plasma clearance after intravenous administration at 5 mg/kg in rats; assay type: functional; in short: as §1
[7] = Maximum plasma concentration in rats after oral administration at 20 mg/kg; assay type: ADME, organism-based; set-up: dose 20 mg/kg, route oral; settings: rat; in short: as §2
[8] = Vss was determined; assay type: ADME, organism-based; settings: rat, in vivo; read-out: Vss; in short: as §1
[9] = Area under the plasma concentration-time curve in rats following oral administration at 20 mg/kg; assay type: ADME, organism-based; set-up: dose 20 mg/kg, route oral; settings: rat; in short: as §2
Rattus norvegicus [10] = assay: Bioavailability from rat plasma at a single oral dose of 25 mg/kg; assay type: ADME, organism-based; settings: in vivo
[11] = Half-life from rat plasma at a single oral dose of 25 mg/kg; assay type: ADME, organism-based; set-up: dose 25 mg/kg, route oral
[12] = Area under the plasma concentration-time curve in rats after oral administration at 25 mg/kg; assay type: ADME, organism-based; set-up: dose 25 mg/kg, route oral; settings: rat, read-out: AUC 0-infinity

`COc1ccc2c(O[C@@H]3C[C@H]4C(=O)N[C@]5(C(=O)O)C[C@H]5/C=C\CCCCC[C@H](NC(=O)OC(C)(C)C)C(=O)N4C3)cc(-c3nnc(C)o3)nc2c1` showed an IC50 [1] of 12 nM and an EC50 (Hepatitis C virus) of 200 nM.

`COc1ccc2c(O[C@@H]3C[C@H]4C(=O)N[C@]5(C(=O)O)C[C@H]5/C=C\CCCCC[C@H](NC(=O)OC(C)(C)C)C(=O)N4C3)cc(-n3cnc(C)c3)nc2c1` showed an IC50 [1] of 14 nM and an EC50 (Hepatitis C virus) of 39 nM.

In the case of `COc1ccc2c(O[C@@H]3C[C@H]4C(=O)N[C@]5(C(=O)O)C[C@H]5/C=C\CCCCC[C@H](NC(=O)OC5CCCC5)C(=O)N4C3)cc(-n3ccc(C)n3)nc2c1`, the IC50 [1] is reported as 2.2 nM and the EC50 (Hepatitis C virus) is reported as 1.2 nM.

For `COc1ccc2c(O[C@@H]3C[C@H]4C(=O)N[C@]5(C(=O)O)C[C@H]5/C=C\CCCCC[C@H](NC(=O)OC5CCC5)C(=O)N4C3)cc(-c3csc(NC(C)=O)n3)nc2c1`, the IC50 [1] was 2.8 nM and the EC50 (Hepatitis C virus) was 0.6 nM.

`COc1ccc2c(O[C@@H]3C[C@H]4C(=O)N[C@]5(C(=O)O)C[C@H]5/C=C\CCCCC[C@H](NC(=O)OC(C)(C)C)C(=O)N4C3)cc(-n3cccn3)nc2c1` showed an IC50 [1] of 5.5 nM and an EC50 (Hepatitis C virus) of 3.9 nM.

With `C=C[C@@H]1C[C@]1(NC(=O)[C@@H]1C[C@@H](Oc2cc(-c3ccccc3)nc3ccccc23)CN1C(=O)[C@@H](NC(=O)[C@@H](NC(=O)[C@@H](CCC(=O)O)NC(=O)[C@H](CC(=O)O)NC(C)=O)c1ccccc1)C(C)(C)C)C(=O)O` the IC50 [1] was 0.5 nM and the EC50 (Hepatitis C virus) was 1900 nM.

`CNc1nc(-c2cc(O[C@@H]3C[C@H]4C(=O)N[C@]5(C(=O)O)C[C@H]5/C=C\CCCCC[C@H](NC(=O)OC(C)(C)C)C(=O)N4C3)c3ccc(OC)cc3n2)cs1` showed an IC50 [1] of 6.4 nM and an EC50 (Hepatitis C virus) of 6 nM.

Compound `COc1ccc2c(O[C@@H]3C[C@H]4C(=O)N[C@]5(C(=O)O)C[C@H]5/C=C\CCCCC[C@H](NC(=O)OC5CCCC5)C(=O)N4C3)cc(-c3csc(N)n3)nc2c1` has an IC50 [1] of 3.5 nM and an EC50 (Hepatitis C virus) of 1.6 nM.

`COc1ccc2c(O[C@@H]3C[C@H]4C(=O)N[C@]5(C(=O)O)C[C@H]5/C=C\CCCCC[C@H](NC(=O)OC5CCCC5)C(=O)N4C3)cc(-n3cccn3)nc2c1` gave an IC50 [1] of 2.2 nM and an EC50 (Hepatitis C virus) of 1.1 nM.

For `C=C[C@@H]1C[C@]1(NC(=O)C1CC(Oc2ccnc3ccccc23)CN1C(=O)[C@@H](NC(=O)[C@@H](NC(C)=O)c1ccccc1)C(C)C)C(=O)O` (single isomer, unassigned), the IC50 [1] was 170 nM.

Compound `CNc1nc(-c2cc(O[C@@H]3C[C@H]4C(=O)N[C@]5(C(=O)O)C[C@H]5/C=C\CCCCC[C@H](NC(=O)OC5CCCC5)C(=O)N4C3)c3ccc(OC)cc3n2)cs1` has an IC50 [1] of 2.5 nM and an EC50 (Hepatitis C virus) of 0.8 nM.

In the case of `COc1ccc2c(O[C@@H]3C[C@H]4C(=O)N[C@]5(C(=O)O)C[C@H]5/C=C\CCCCC[C@H](NC(=O)OC(C)(C)C)C(=O)N4C3)cc(-c3csc(NC(C)=O)n3)nc2c1`, the IC50 [1] is reported as 4.8 nM, the half-life [2] is reported as 48 min and the AUC [3] is reported as 0.3 µM·h. The bioavailability (Rattus norvegicus [4]) was 8%, the Cmax [5] was 300 nM and the EC50 (Hepatitis C virus) was 4.5 nM.

For `COc1ccc2c(O[C@@H]3C[C@H]4C(=O)N[C@]5(C(=O)O)C[C@H]5/C=C\CCCCC[C@H](NC(=O)OC(C)(C)C)C(=O)N4C3)cc(-n3ccnc3)nc2c1`, the IC50 [1] was 4.7 nM and the EC50 (Hepatitis C virus) was 13 nM.

`COc1ccc2c(O[C@@H]3C[C@H]4C(=O)N[C@]5(C(=O)O)C[C@H]5/C=C\CCCCC[C@H](NC(=O)OC5CCCC5)C(=O)N4C3)cc(-c3csc(NC(C)=O)n3)nc2c1` gave an IC50 [1] of 2.5 nM and an EC50 (Hepatitis C virus) of 0.4 nM.

`COc1ccc2c(O[C@@H]3C[C@H]4C(=O)N[C@]5(C(=O)O)C[C@H]5/C=C\CCCCC[C@H](NC(=O)OC5CCCC5)C(=O)N4C3)cc(-c3csc(NC(C)C)n3)nc2c1` [CILUPREVIR] gave an IC50 [1] of 3 nM, a C1 (Rattus norvegicus [6]) of 13 mL/min/kg and a half-life [2] of 78 min. The AUC [3] was 12.5 µM·h, the Cmax [7] was 2500 nM and the bioavailability (Rattus norvegicus [4]) was 42%. For the same compound, the Vd [8] was 1 L/kg.

Compound `CCNc1nc(-c2cc(O[C@@H]3C[C@H]4C(=O)N[C@]5(C(=O)O)C[C@H]5/C=C\CCCCC[C@H](NC(=O)OC5CCCC5)C(=O)N4C3)c3ccc(OC)cc3n2)cs1` has an IC50 [1] of 2.9 nM, an AUC [9] of 7.2 µM·h and a Cmax [5] of 1000 nM. The EC50 (Hepatitis C virus) was 1 nM.

With `COc1ccc2c(O[C@@H]3C[C@H]4C(=O)N[C@]5(C(=O)O)C[C@H]5/C=C\CCCCC[C@H](NC(=O)N[C@H](C)C(C)(C)C)C(=O)N4C3)cc(-c3csc(NC(C)=O)n3)nc2c1` the IC50 [1] was 1.4 nM and the EC50 (Hepatitis C virus) was 20 nM.

Compound `C=C[C@@H]1C[C@]1(NC(=O)C1CC(Oc2cc(-c3ccccc3)nc3ccccc23)CN1C(=O)[C@@H](NC(=O)[C@@H](NC(C)=O)c1ccccc1)C(C)C)C(=O)O` (single isomer, unassigned) has an IC50 [1] of 13 nM.

In the case of `COc1ccc2c(O[C@@H]3C[C@H]4C(=O)N[C@]5(C(=O)O)C[C@H]5/C=C\CCCCC[C@H](NC(=O)OC(C)(C)C)C(=O)N4C3)ccnc2c1`, the IC50 [1] is reported as 24 nM and the EC50 (Hepatitis C virus) is reported as 1200 nM.

Work on `COc1ccc2c(O[C@@H]3C[C@H]4C(=O)N[C@]5(C(=O)O)C[C@H]5/C=C\CCCCC[C@H](NC(=O)OC(C)(C)C)C(=O)N4C3)cc(-c3csc(N)n3)nc2c1` yielded an IC50 [1] of 5.5 nM and an EC50 (Hepatitis C virus) of 3.2 nM.

In the case of `COc1ccc2c(O[C@@H]3C[C@H]4C(=O)N[C@]5(C(=O)O)C[C@H]5/C=C\CCCCC[C@H](NC(=O)OC5CCCC5)C(=O)N4C3)cc(-n3cccc3)nc2c1`, the IC50 [1] is reported as 3.6 nM and the EC50 (Hepatitis C virus) is reported as 3.4 nM.

For `COc1ccc2c(O[C@@H]3C[C@H]4C(=O)N[C@]5(C(=O)O)C[C@H]5/C=C\CCCCC[C@H](NC(=O)OC(C)(C)C)C(=O)N4C3)cc(-n3cccc3)nc2c1`, the IC50 [1] was 5.1 nM and the EC50 (Hepatitis C virus) was 9.5 nM.

`COc1ccc2c(O[C@@H]3C[C@H]4C(=O)N[C@]5(C(=O)O)C[C@H]5/C=C\CCCCC[C@H](NC(=O)OC(C)(C)C)C(=O)N4C3)cc(-c3ccccc3)nc2c1` showed an IC50 [1] of 11 nM, an F (Rattus norvegicus [10]) of 2% and a half-life [11] of 24 min. The AUC [12] was 0.2 µM·h and the EC50 (Hepatitis C virus) was 77 nM.

In the case of `COc1ccc2c(O[C@@H]3C[C@H]4C(=O)N[C@]5(C(=O)O)C[C@H]5/C=C\CCCCC[C@H](NC(=O)OC(C)(C)C)C(=O)N4C3)cc(-n3cc(C)cn3)nc2c1`, the IC50 [1] is reported as 22 nM and the EC50 (Hepatitis C virus) is reported as 20 nM.

For `COc1ccc2c(O[C@@H]3C[C@H]4C(=O)N[C@]5(C(=O)O)C[C@H]5/C=C\CCCCC[C@H](NC(=O)OC(C)(C)C)C(=O)N4C3)cc(-n3ccc(C)n3)nc2c1`, the IC50 [1] was 3 nM and the EC50 (Hepatitis C virus) was 4 nM.
